RanGTP-Impb inh – inhibitors of RanGTP-importin-beta interaction, primary screen, biochemical, FRET, CFP-Ran, YFP-importin-beta, homogeneous | cell-free CFP-Ran/YFP-importin-beta FRET ratio | actives 1.1% (n = 300,000) | inhibition, % (concentration not given with the values);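 active = more than half of the replicate wells show a fall in the fluorescence ratio signal beyond about 16%, limit read from the data, passing the limit was not always enough; inconclusive = exactly half of the replicate wells pass the set limit; inactive = fewer than half of replicates pass the limit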
HDAC3 inh – inhibitors of human histone deacetylase 3. recombinant HDAC3, fluorogenic peptide/trypsin coupled, fluorescence. inhibition, % at 8.3 µM. actives 0.15% (n = 320,000). AID 2718; in the data active = inhibition above about 26%, passing the limit was not always enough; inconclusive = no clear call, values can overlap the other calls
Runt-SMMHC FRET – blocks binding of human RUNX1 Runt domain to CBFb-SMMHC. Q01196+Q13951. Cerulean-Runt/Venus-CBFb-SMMHC FRET ratio 530/480, 1 h. inhibition, % at 20 µM. actives 0.74% (n = 220,000). AID 1434;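 active = mean inhibition across duplicate retests at 20 µM reaching about 50%, limit read from the data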;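 note: inhibitors lower the FRET ratio by blocking Runt binding to CBFb-SMMHC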
LANA-H2A inh – blocks KSHV LANA binding to histone H2A/H2B; inhibition, % (no concentration beside the values); cell-free LANA-H2A/H2B peptide, fluorescence polarization; Q9QR71; actives 0.6% (n = 320,000); in the data active = inhibition mostly above about 10%, no sharp cut-off; inactive = mostly below about 6.7%
Target sequence (Q9QR71 whole entry, looked up): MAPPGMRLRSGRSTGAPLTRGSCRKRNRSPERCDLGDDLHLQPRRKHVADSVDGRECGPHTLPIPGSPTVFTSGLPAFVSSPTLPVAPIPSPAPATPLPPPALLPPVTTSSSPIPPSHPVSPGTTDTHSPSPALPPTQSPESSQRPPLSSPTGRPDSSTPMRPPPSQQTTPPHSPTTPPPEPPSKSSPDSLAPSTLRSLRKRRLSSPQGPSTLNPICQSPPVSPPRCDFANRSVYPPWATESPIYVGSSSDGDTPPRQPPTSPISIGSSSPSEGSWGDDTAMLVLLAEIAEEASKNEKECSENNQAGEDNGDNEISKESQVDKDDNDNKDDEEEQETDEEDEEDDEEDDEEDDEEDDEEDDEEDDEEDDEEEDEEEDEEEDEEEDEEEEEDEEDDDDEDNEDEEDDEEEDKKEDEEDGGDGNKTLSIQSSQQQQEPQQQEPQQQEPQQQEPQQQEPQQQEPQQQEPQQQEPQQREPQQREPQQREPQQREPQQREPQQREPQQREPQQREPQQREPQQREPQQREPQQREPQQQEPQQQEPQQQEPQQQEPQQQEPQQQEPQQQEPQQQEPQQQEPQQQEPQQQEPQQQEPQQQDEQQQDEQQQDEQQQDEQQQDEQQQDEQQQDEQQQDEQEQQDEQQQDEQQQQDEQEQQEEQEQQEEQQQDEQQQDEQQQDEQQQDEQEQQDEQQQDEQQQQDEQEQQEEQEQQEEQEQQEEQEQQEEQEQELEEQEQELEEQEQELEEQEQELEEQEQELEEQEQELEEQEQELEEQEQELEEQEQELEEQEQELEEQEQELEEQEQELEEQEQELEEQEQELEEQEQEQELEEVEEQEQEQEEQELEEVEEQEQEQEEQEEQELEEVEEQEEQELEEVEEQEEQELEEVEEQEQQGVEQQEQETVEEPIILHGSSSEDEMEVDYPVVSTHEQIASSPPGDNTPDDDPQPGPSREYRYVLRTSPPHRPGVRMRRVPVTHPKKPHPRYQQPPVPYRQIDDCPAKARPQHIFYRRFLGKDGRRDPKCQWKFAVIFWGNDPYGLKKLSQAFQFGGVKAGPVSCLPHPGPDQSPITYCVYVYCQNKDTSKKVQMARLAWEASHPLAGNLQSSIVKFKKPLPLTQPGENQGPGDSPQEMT
CaV13 ICDI inh – Disruptors of the CACNA1D IQ motif to Ca2+-dependent inactivation inhibitor domain association, primary screening, Förster resonance energy transfer in intact living …; HEK cells, CFP/YFP FRET ICDI-IQ, plate reader, 10 min; percent FRET-ratio fall versus neutral wells; inhibition, % at 12.3 µM; actives 0.098% (n = 340,000); AID 743397;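 active = mean replicate inhibition of at least 30% and at least 1% of replicates passing that level; inconclusive = only one of the two criteria is met; inactive = neither criterion is met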
Runt-CBFb FRET – Runt domain-CBFb interaction inhibition | inhibition, % at 20 µM | Cerulean-Runt/Venus-CBFb FRET ratio 530/480, 1 h | AID 1496 | Q01196+Q13951 | actives 0.46% (n = 220,000);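 active = inhibition over about 50% at 20 µM in the single-dose screen, limit read from the data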
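Assay system: Cerulean-Runt domain / Medium: Tris 50 mM pH 7.5, KCl, K2SO4, 0.01% BSA / Timing: protein complex preformed 1 h, compound exposure 1 h, room temperature, dark / Measured by: FRET, excitation 422 nm, emission at 530 and 480 nm / Evaluation: loss of energy transfer signal / Control set: 5 µM unlabeled CBFb as full-inhibition high control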
A number is an active result; . = inactive; ? = inconclusive; / = no result shown. An excerpt weighted towards active compounds, which were near 1.9% of everything screened.

SMILES	RanGTP-Impb inh	HDAC3 inh	Runt-SMMHC FRET	LANA-H2A inh	CaV13 ICDI inh	Runt-CBFb FRET
O=C(Nc1ccc2nc(-c3ccco3)c(-c3ccco3)nc2c1)N1CCCCCC1	80	.	.	.	/	.
CC(c1nc2ccccc2c(=O)[nH]1)N(C)c1ccc2ccccc2c1 (stereo not given)	96.2	.	.	.	.	.
O=C(Cn1ccc([N+](=O)[O-])n1)N1CCCCCC1	.	.	.	.	115	.
Cc1cccc(CC2CC(=O)N(c3ccc(C)cc3Br)C2=O)c1 (stereo not given)	.	.	/	26	.	/
Cc1cc2c(=O)n(Cc3ccco3)c(SCC(=O)c3ccc(Cl)s3)nc2s1	.	26.9	.	.	.	.
Cc1nc2cc(N3CCOCC3)c(NC(=O)C3CC3)cc2c(=O)n1Cc1ccccc1	.	.	.	56	.	.
COc1ccc(NC(=O)CSc2nc(N)c3cc4c(nc3n2)CCCC4)c(OC)c1	.	.	.	.	/	.
COc1ccc(/C=N/NC(=O)c2cc[n+]([O-])cc2)cc1O	.	.	/	.	.	/
CC(C)C1Cc2c(sc(NC(=S)NC(=O)c3ccccc3)c2C#N)CO1 (stereo not given)	?	.	.	.	.	.
Cc1ccc(S(=O)(=O)NC(=O)c2cc(C)n(CCCN3CCOCC3)c2C)cc1	60	.	.	.	/	.
N#CCCN(C(=O)COC(=O)c1ccc2c(=O)n3c(nc2c1)CCC3)c1ccc(F)cc1	.	.	.	.	.	.
COc1ccc(Cl)cc1C(=O)OCC(=O)N(CC(C)C)c1c(N)n(Cc2ccccc2)c(=O)[nH]c1=O	.	.	/	.	.	/
c1ccc(Nc2ccccc2)cc1	.	.	/	.	.	/
CC1CCC2(CC1)NC(=O)N(CC(=O)Nc1ccc(F)cc1)C2=O (stereo not given)	/	.	/	38	.	/
Cc1ccc(NC(=O)CN(C)C(=O)Cc2coc3cc(C)c(C)cc23)cc1	/	/	/	/	.	/
Cc1ccc(CN2C(=O)N/C(=C\c3cccn3-c3cccc(C(=O)O)c3)C2=O)cc1	.	.	.	.	.	.
CN(Cc1ccccc1)C(=O)c1[nH]cnc1C(=O)NCc1ccc(CNC(=O)OC(C)(C)C)cc1	/	.	/	.	.	/
N#CC(C#N)=C/C=C(\Nc1ccc(Cl)cc1)c1ccc(Cl)cc1	66	.	.	.	.	.
CC(C)N(CCn1cnc2c([nH]c3ccccc32)c1=O)C(C)C	.	.	.	.	.	.
Cc1cc(C)c2c3c(sc2n1)C(c1cccc(F)c1)C(C#N)=C(N)O3 (stereo not given)	91.1	.	61.6	.	.	90.3
Cc1[nH]c2ccc(C(=O)OCC(=O)Nc3cccc(S(N)(=O)=O)c3)cc2c1C	/	.	/	.	.	/
Cc1cc(C)c2oc(=O)cc(CN3CCOCC3)c2c1	.	.	.	.	.	.
CN1CCc2c(sc(NC(=O)Cc3ccccc3)c2C#N)C1	164	.	/	.	120	/
CN(c1cccc(NC(=O)c2ccc(Cl)c(S(=O)(=O)N3CCOCC3)c2)c1)S(C)(=O)=O	.	.	/	.	/	/
CCNC(=O)/C(C#N)=C/c1c(N2CCOCC2)nc2ccccn2c1=O	.	.	81.1	.	.	62.7
SMILES	RanGTP-Impb inh	HDAC3 inh	Runt-SMMHC FRET	LANA-H2A inh	CaV13 ICDI inh	Runt-CBFb FRET
CCCSc1nc(N)c2c3c(sc2n1)CN(C)CC3	.	.	.	.	/	.
O=C(NNC(=O)C1CC(c2cccs2)=NO1)Nc1ccc(Cl)cc1 (stereo not given)	.	.	/	.	.	/
CC(C)Cc1ccc(/C=C/C(=O)N2CCOCC2)cc1	18	.	.	.	.	.
COC(=O)c1cc2n(n1)CCN(Cc1ccc(C)cc1)C2=O	.	.	.	.	/	.
COc1cc(/C=C2\SC(=O)N(CCNC(=O)c3sc4cc(F)ccc4c3Cl)C2=O)cc(OC)c1OC	.	.	.	15	.	.
Fc1ccc(-c2cc3nc(-c4ccccc4)cc(N4CCN(CCN5CCOCC5)CC4)n3n2)cc1	22	/	.	/	.	.
O=C(NCCC1=CCCCC1)c1cc(COc2ccc(F)cc2Cl)on1	.	.	/	.	.	/
COc1ccc(C(=O)Nc2nnc(CC(=O)N/N=C/c3ccc(O)cc3O)s2)cc1	108	.	/	.	.	/
COCCCn1c(C(=O)Nc2ccc3c(c2)OCO3)cc2c(=O)n3cccc(C)c3nc21	/	/	/	/	.	/

Assay outcomes as filed in PubChem.
